Experimental data pooled from the literature.
Compare with care: the assays were run in different laboratories.

O=C(Nc1ccc([N+](=O)[O-])cc1)Nc1cccc(C(F)(F)F)c1 — IC50 (LAD2; degranulation): 0.75 µM
CC(=O)Nc1ccc(Oc2nnc(-c3ccc(Cl)cc3)c3ccccc23)cc1 — cell death (HepG2; cell growth or viability; MTT; 5 µM): 93.5%
CNc1ncc2c(/C=C/C(=O)N3CCC(OC)CC3)nn(CC3CCCC3)c2n1 — EC50 (OE33; cell growth or viability; resazurin; 5 days): 6.72 µM
CCOC(=O)c1nn(-c2cccc(Cl)c2)/c(=N/N=C(\C)c2ccc(NC(=O)c3ccc(Cl)cc3)cc2)s1 — viability (HepG2; cell growth or viability; MTT; 1.25 µM): 2.59%
CN(C)C1CCN(C(=O)/C=C/c2nn(CC3CCCC3)c3ncnc(N)c23)CC1 — EC50 (OE33; cell growth or viability; resazurin; 5 days): > 30 µM
O=C(Nc1ccc(C(F)(F)F)cc1)Nc1cccc(Br)c1 — IC50 (LAD2; degranulation): 1.24 µM
CC(C)(C)c1cnc(CSc2cnc(NC(=O)C3CCN(CCCCSc4cccc5c4C(=O)N(C4CCC(=O)NC4=O)C5=O)CC3)s2)o1 (centres unmarked) — viability (HH; cell growth or viability; CCK-8; 10 nM): 105%
Nc1ncnc2c1c(/C=C/C(=O)N1CCCC1)nn2CC1CCCC1 — EC50 (OE33; cell growth or viability; resazurin; 5 days): > 30 µM
CCOC(=O)c1nn(-c2cccc(Cl)c2)/c(=N/N=C(\C)c2ccc(NC(=O)c3ccccc3)cc2)s1 — viability (HepG2; cell growth or viability; MTT; 0.156 µM): 25.9%
CCOC1CCN(C(=O)/C=C/c2nn(Cc3cccc(C)c3)c3nc(NC)ncc23)CC1 — EC50 (OE33; cell growth or viability; resazurin; 5 days): 2.28 µM
CC(=NNC(=O)c1ccccc1Br)c1ccc(Nc2nnc(-c3ccc(Cl)cc3)c3ccccc23)cc1 — cell death (HepG2; cell growth or viability; MTT; 0.312 µM): 14.6%
C=CC(=O)NC1CCN(c2ncc3ncnc(Nc4ccc(Oc5ccc6c(c5)ncn6C)c(C)c4)c3n2)CC1 — EC50 (DMS-273; cell growth or viability): 0.338 µM
CC(C)(C)c1cnc(CSc2cnc(NC(=O)C3CCN(CCCCCCCSc4cccc5c4C(=O)N(C4CCC(=O)NC4=O)C5=O)CC3)s2)o1 (centres unmarked) — viability (HH; cell growth or viability; CCK-8; 50 nM): 96%
CC(C)OC(=O)C(n1cccn1)n1cccn1 — IC50 (A-431; cell growth or viability; MTT; 72 h): > 50 µM
CC1CCN(C(=O)/C=C/c2nn(CC3CCCC3)c3ncnc(N)c23)CC1 — EC50 (OE33; cell growth or viability; resazurin; 5 days): > 30 µM
CC(=NNC(=S)Nc1ccccc1)c1ccc(Nc2nnc(-c3ccc(Cl)cc3)c3ccccc23)cc1 — cell death (HepG2; cell growth or viability; MTT; 10 µM): 95.7%
CC(=O)c1nn(-c2ccccc2Cl)/c(=N/N=C(\C)c2ccc(NC(=O)c3ccccc3)cc2)s1 — viability (HepG2; cell growth or viability; MTT; 5 µM): 6.09%
O=C(Nc1ccccc1)Nc1ccc(C(F)(F)F)cc1 — IC50 (LAD2; degranulation): 8.31 µM
CNc1ncc2c(/C=C/C(=O)N3CCC(OC)CC3)nn(Cc3ccccc3OC)c2n1 — EC50 (OE33; cell growth or viability; resazurin; 5 days): 7.72 µM
O=C(Nc1ccccc1)Nc1ccc(Oc2nnc(-c3ccc(Cl)cc3)c3ccccc23)cc1 — cell death (HepG2; cell growth or viability; MTT; 0.312 µM): 93%
CNc1ncc2c(/C=C/C(=O)N3CCC(COC)CC3)nn(Cc3cccc(C)c3)c2n1 — EC50 (OE33; cell growth or viability; resazurin; 5 days): > 30 µM
CC(C)(C)c1cnc(CSc2cnc(NC(=O)C3CCN(C(=O)CCCSc4cccc5c4C(=O)N(C4CCC(=O)NC4=O)C5=O)CC3)s2)o1 (centres unmarked) — viability (HH; cell growth or viability; CCK-8; 0.5 µM): 17.8%
O=C(Nc1ccccc1)Nc1cccc(Br)c1 — IC50 (LAD2; degranulation): 22.1 µM
COC(=O)/C=C/c1nn(CC2CCCC2)c2ncnc(N)c12 — EC50 (OE33; cell growth or viability; resazurin; 5 days): > 30 µM
O=C(Nc1ccc(Oc2nnc(-c3ccc(Cl)cc3)c3ccccc23)cc1)c1cccc([N+](=O)[O-])c1 — cell death (HepG2; cell growth or viability; MTT; 0.625 µM): 32.3%
CC(C)(C)c1cnc(CSc2cnc(NC(=O)C3CCN(CCCCCSc4cccc5c4CN(C4CCC(=O)NC4=O)C5=O)CC3)s2)o1 (centres unmarked) — viability (HH; cell growth or viability; CCK-8; 0.25 µM): 0%
CC(=NNC(=O)c1cccnc1)c1ccc(Nc2nnc(-c3ccc(Cl)cc3)c3ccccc23)cc1 — cell death (HepG2; cell growth or viability; MTT; 10 µM): 96.8%
CC(C)(C)c1cnc(CSc2cnc(NC(=O)C3CCN(CCCCCCCCSc4cccc5c4CN(C4CCC(=O)NC4=O)C5=O)CC3)s2)o1 (centres unmarked) — IC50 (HH; cell growth or viability; trypan blue; 48 h): 0.114 µM
Cc1sc2c(c1C)C(c1ccc(Cl)cc1)=N[C@@H](CC(=O)NCCCCCCCCNC(=O)COc1cccc3c1C(=O)N(C1CCC(=O)NC1=O)C3=O)c1nnc(C)n1-2 (some centres unmarked) — IC50 (Ramos; cell growth or viability; ATP luminescence; 72 h): 0.012 µM
CC(=O)c1nn(-c2ccc(C)cc2)/c(=N/N=C(\C)c2ccc(NC(=O)c3ccccc3)cc2)s1 — viability (HepG2; cell growth or viability; MTT; 0.625 µM): 5.4%
CC(=NNC(=O)c1ccncc1)c1ccc(Nc2nnc(-c3ccc(Cl)cc3)c3ccccc23)cc1 — cell death (HepG2; cell growth or viability; MTT; 0.312 µM): 64.7%
CC(C)(C)c1cnc(CSc2cnc(NC(=O)C3CCN(C(=O)COCCOCCSc4cccc5c4C(=O)N(C4CCC(=O)NC4=O)C5=O)CC3)s2)o1 (centres unmarked) — viability (HH; cell growth or viability; CCK-8; 0.5 µM): 13.5%
